Measured values of several laboratories.
Compare with care: the assays were run in different laboratories.
Target: Serine/threonine-protein kinase Nek1 (NEK1, Homo sapiens, UniProt Q96PY6)
One construct used (Q96PY6 1-1258): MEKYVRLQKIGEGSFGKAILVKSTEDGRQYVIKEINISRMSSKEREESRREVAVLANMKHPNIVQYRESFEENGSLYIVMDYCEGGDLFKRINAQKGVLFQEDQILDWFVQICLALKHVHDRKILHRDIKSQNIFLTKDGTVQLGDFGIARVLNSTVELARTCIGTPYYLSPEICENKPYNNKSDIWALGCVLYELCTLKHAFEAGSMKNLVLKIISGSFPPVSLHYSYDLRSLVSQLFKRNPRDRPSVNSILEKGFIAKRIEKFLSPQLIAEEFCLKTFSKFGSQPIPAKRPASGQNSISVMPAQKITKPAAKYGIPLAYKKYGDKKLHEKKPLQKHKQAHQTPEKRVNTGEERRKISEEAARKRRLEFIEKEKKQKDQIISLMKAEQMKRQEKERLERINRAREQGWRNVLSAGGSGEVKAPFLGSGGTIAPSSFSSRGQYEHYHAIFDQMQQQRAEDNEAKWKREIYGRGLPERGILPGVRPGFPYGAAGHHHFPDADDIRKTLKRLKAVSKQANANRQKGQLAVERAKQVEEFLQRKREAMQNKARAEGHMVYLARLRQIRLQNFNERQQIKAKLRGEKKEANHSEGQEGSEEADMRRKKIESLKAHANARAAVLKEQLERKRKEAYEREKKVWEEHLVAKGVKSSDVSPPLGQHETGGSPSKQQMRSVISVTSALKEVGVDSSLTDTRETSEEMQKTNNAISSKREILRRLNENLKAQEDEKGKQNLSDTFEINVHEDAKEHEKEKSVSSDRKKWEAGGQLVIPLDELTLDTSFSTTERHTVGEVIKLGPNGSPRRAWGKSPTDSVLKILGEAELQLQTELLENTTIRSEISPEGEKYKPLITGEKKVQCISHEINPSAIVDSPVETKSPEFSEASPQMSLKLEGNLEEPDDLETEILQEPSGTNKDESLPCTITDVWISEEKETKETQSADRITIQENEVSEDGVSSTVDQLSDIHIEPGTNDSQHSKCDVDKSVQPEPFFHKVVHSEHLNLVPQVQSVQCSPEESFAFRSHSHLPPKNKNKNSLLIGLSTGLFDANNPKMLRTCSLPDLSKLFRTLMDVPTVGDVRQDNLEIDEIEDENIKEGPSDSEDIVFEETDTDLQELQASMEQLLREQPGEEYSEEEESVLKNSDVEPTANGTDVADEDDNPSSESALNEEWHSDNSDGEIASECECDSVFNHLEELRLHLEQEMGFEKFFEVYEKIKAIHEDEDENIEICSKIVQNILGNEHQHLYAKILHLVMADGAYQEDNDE

SMILES | observed | method | concentration | remaining binding
CN(C)C(=O)Cn1cc(-c2nc([C@@](C)(c3ccc(-c4cnc(N)nc4)cc3)C3CC3)no2)cn1 | cell-free assay | competition with immobilised ligand | 1 µM | 100%
C[C@H]1CCN(c2nccc(-c3cnn4ncccc34)n2)C1 | binding | – | 1 µM | 100%
COc1cnc(Nc2cccc(S(N)(=O)=O)c2)nc1N1CCN(c2ccccc2)C(=O)C1 | binding | competition with immobilised ligand | 1 µM | 100%
Cn1cc(Cl)c2c(Oc3c(F)cc(Nc4cc(Cl)nc(N)n4)cc3F)ccnc21 | cell-free assay | competition with immobilised ligand | 0.1 µM | 100%
CC1CCCN1c1nccc(-c2cnn3ncccc23)n1 (stereo not shown) | binding | – | 1 µM | 100%
O=C(NCCCN1CCOCC1)c1ccc(Nc2ncc(Cl)c(-c3ccc(Cl)s3)n2)cc1 | binding | competition with immobilised ligand | 1 µM | 76%
C[C@@H](c1ccc(-n2cnc3c(N)ncnc32)cc1)N1CCc2nn(C)c(Cc3ccccc3)c2C1=O | binding | competition with immobilised ligand | 0.1 µM | 87%
CN(C)c1nccc(-c2cnn3ncccc23)n1 | binding | – | 1 µM | 88%
O=C(NCC1CCOCC1)c1n[nH]cc1NC(=O)c1c(F)cccc1F | binding | competition with immobilised ligand | 1 µM | 100%
O=C(NS(=O)(=O)c1ccc(NCC2CCOCC2)c([N+](=O)[O-])c1)c1ccc(N2CCN(Cc3ccc(C(F)(F)F)cc3-c3ccc(Cl)cc3)CC2)cc1Oc1cnc2[nH]ccc2c1 | cell-free assay | competition with immobilised ligand | 1 µM | 99%
N[C@H]1CCN(c2nccc(-c3cnn4ncccc34)n2)C1 | binding | – | 1 µM | 97%
COc1ncc2cc3ccccc3nc2c1C#N | cell-free assay | competition with immobilised ligand | 5 µM | 100%
COc1ccnn2ncc(-c3ccnc(N(C)C)n3)c12 | binding | – | 1 µM | 100%
O=C(NCCCN1CCOCC1)c1ccc(Nc2nccc(-c3cc4ccccc4s3)n2)cc1 | binding | competition with immobilised ligand | 1 µM | 72%
CN(C)c1ncc(F)c(-c2cnn3ncccc23)n1 | binding | – | 1 µM | 100%
Nc1cnc(N2CCc3cc(S(=O)(=O)Nc4c(F)cc(Cl)cc4F)cc(N4CCCC4=O)c32)nc1 | binding | competition with immobilised ligand | 1 µM | 46%
O=C(c1ccc(Nc2ncc(Cl)c(-c3ccc(Cl)s3)n2)cc1)N1CCC(N2CCCC2)CC1 | binding | competition with immobilised ligand | 1 µM | 23%
CNC(=O)Nc1ccc2c(c1)CC[C@@]21OC(=O)N(CC(=O)N(Cc2ccc(F)cc2)[C@@H](C)C(F)(F)F)C1=O | cell-free assay | competition with immobilised ligand | 1 µM | 100%
C=CC(=O)N1CCC(C(=O)NCC(=O)N2CCN(c3nc(-c4cnc(N)nc4C(F)F)nc(N4CCOCC4)n3)CC2)CC1 | binding | competition with immobilised ligand | 1 µM | 96%
Nc1ncc2c(n1)-c1c([nH]c3ccc(C#CC4CC4)cc13)CCCC2 | binding | competition with immobilised ligand | 1 µM | 100%
CCC(=O)N[C@H]1CC[C@@H](C(=O)N(C)c2ccc(-c3nc4ccccc4o3)cc2)C1 | cell-free assay | competition with immobilised ligand | 1 µM | 100%
CNC(=O)[C@@H]1CC[C@@H](n2c(-c3ccc4cnccc4c3)nc3ccc(C(=O)NCc4cccc(C(N)=O)c4)cc32)C1 | binding | competition with immobilised ligand | 1 µM | 100%
